Data on 10 molecules can be found in ChEMBL document CHEMBL1146239, “Kadsuphilols A-H, oxygenated lignans from Kadsura philippinensis” (J Nat Prod, 2007).

Assay type in all cases: functional
The nature of assay [1]: DPPH radical scavenging activity at 25 uM. The procedure, abridged: (§1)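 Compound dilutions prepared in 100% DMSO, mixed with 100 µM DPPH in ethanol at 37 °C, shaken vigorously and left to stand 30 min. Absorbance read at 517 nm by UV-vis spectrophotometry. Scavenging reported as percent at 100, 50, 25, 12.5 and 6.25 µM. Vitamins C and E served as standards.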
Assay [2] is described as follows: DPPH radical scavenging activity at 12.5 uM. The essentials:
as §1

The nature of assay [3]: DPPH radical scavenging activity at 100 uM. The procedure, abridged: as §1
The nature of assay [4]: DPPH radical scavenging activity at 50 uM. The essentials:
as §1

The nature of assay [5]: DPPH radical scavenging activity at 6.25 uM. The procedure, abridged: as §1

Regarding `C/C=C(\C)C(=O)O[C@H]1[C@@](C)(O)[C@@H](C)[C@H]2O[C@@]13CC(=O)C(OC)=C(OC)C31COc3c4c(cc2c31)OCO4` (stereo not given in full), the Activity in assay [1] is -3.2%; in assay [2] it was -4.7%; in assay [3] it was -2.8%; in assay [4] it was -3.7%; in assay [5] it was -5.3%.

Take `C/C=C(\C)C(=O)O[C@H]1c2cc3c(c(OC)c2-c2c(cc(OC)c(OC)c2O)[C@H](OC(=O)/C(C)=C/C)[C@@]2(CO2)[C@H]1C)OCO3`: the Activity worked out at 48.1% in assay [1], 46.2% in assay [2], 51.4% in assay [4] and 47.4% in assay [5]. This molecule registered an inhibition in assay [3] of 54.7%.

On to VITAMIN E, for which the Activity in assay [1] came out at 12.6%; in assay [2], 4.9%; in assay [3], 17.6%; in assay [4], 12.9%; in assay [5], 1.3%.

With `COc1cc2c(c(OC)c1O)-c1c(cc(OC)c(OC)c1O)C[C@@H](C)[C@@H](C)[C@H]2OC(=O)/C=C/c1ccccc1`, the Activity was determined as 32.2% in assay [1]; 28.1% in assay [2]; 38.1% in assay [3]; 34.4% in assay [4]; 10% in assay [5].

For `C/C=C(\C)C(=O)O[C@H]1[C@@](C)(O)[C@@H](C)[C@H]2O[C@@]13CC(OC)=C(OC)C(=O)C31COc3c4c(cc2c31)OCO4` (stereo not given in full), the Activity in assay [1] stood at 6.1%; in assay [2], 3.9%; in assay [3], 8.4%; in assay [4], 6.6%; in assay [5], 3.9%.

Regarding `COc1cc2c(c(O)c1OC)-c1c(cc3c(c1OC)OCO3)[C@H](O)[C@H](C)[C@H](C)C2`, the Activity was -10.7% in assay [1]; -18.5% in assay [2]; -4.2% in assay [3]; -1.6% in assay [4]; -38.9% in assay [5].

For `O=C1O[C@H]([C@@H](O)CO)C(O)=C1O`, the Activity in assay [1] was found to be 24.9%; in assay [2], 20.7%; in assay [3] it was 39%; in assay [4], 36.7%; in assay [5], 19.2%.

`COc1cc2c(c(O)c1OC)-c1c(cc3c(c1OC)OCO3)[C@H](OC(=O)c1ccccc1)[C@H](C)[C@H](C)[C@H]2OC(C)=O`: the Activity was -32.2% in assay [1]; -33.8% in assay [2]; -23.1% in assay [3]; -30.8% in assay [4]; -35.6% in assay [5].

`C/C=C(\C)C(=O)O[C@@H]1C2=CC(OC)=C(OC)C(=O)C23COc2c4c(cc(c23)[C@@H](OC(=O)c2ccccc2)[C@H](C)[C@]1(C)O)OCO4` (stereo not given in full): the Activity in assay [1] was 11.4%; in assay [2], 10.3%; in assay [3], 12.9%; in assay [4], 12.8%; in assay [5] it was 8.6%.

In the case of `C/C=C(\C)C(=O)O[C@@H]1c2cc3c(c4c2C2(CO4)C(=O)C(OC)=C(OC)C=C2[C@@H](OC(=O)c2ccccc2)[C@@](C)(O)[C@H]1C)OCO3` (stereo not given in full), the Activity in assay [1] was determined as 32%; in assay [2], 13.8%; in assay [3], 35.6%; in assay [4] it was 33.9%; in assay [5], 20.2%.
